Results reported in ChEMBL document CHEMBL1221265, “Synthesis and in vitro antibacterial activity of novel fluoroquinolone derivatives containing substituted piperidines” (Bioorg Med Chem Lett, 2010).
≈ marks a conversion by molar mass, not a printed value.

How the values were obtained:
[1] = tested on: Staphylococcus epidermidis; experiment: Antibacterial activity against Staphylococcus epidermidis ATCC 12228 after 18 to 24 hrs by agar dilution method; assay type: functional
Procedure, shortened: (§1)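 Agar dilution done to NCCLS recommendations. Plates incubated 18–24 h at 35 °C. MIC taken as the lowest concentration of compound that gave no visible bacterial growth.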

[2] = tested on: Streptococcus pneumoniae; experiment: Antibacterial activity against Streptococcus pneumoniae ATCC 49619 after 18 to 24 hrs by agar dilution method; assay type: functional; procedure, shortened: as §1
[3] = tested on: Pseudomonas aeruginosa; experiment: Antibacterial activity against Pseudomonas aeruginosa 17 after 18 to 24 hrs by agar dilution method; assay type: functional; procedure, shortened: as §1
[4] = tested on: Enterobacter cloacae; experiment: Antibacterial activity against Enterobacter cloacae 45301 after 18 to 24 hrs by agar dilution method; assay type: functional; procedure, shortened: as §1
[5] = tested on: Staphylococcus epidermidis; experiment: Antibacterial activity against methicillin-resistant Staphylococcus epidermidis 08-18 after 18 to 24 hrs by agar dilution method; assay type: functional
Procedure, shortened: (§2)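 Agar dilution MIC per NCCLS recommendations. MIC is the lowest concentration giving no visible bacterial growth after incubation at 35 °C for 18–24 h.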

[6] = tested on: Shigella sonnei; experiment: Antibacterial activity against Shigella sonnei 51592 after 18 to 24 hrs by agar dilution method; assay type: functional; procedure, shortened: as §1
[7] = tested on: Staphylococcus aureus; experiment: Antibacterial activity against Staphylococcus aureus ATCC 29213 after 18 to 24 hrs by agar dilution method; assay type: functional; procedure, shortened: as §1
[8] = tested on: Streptococcus pyogenes; experiment: Antibacterial activity against Streptococcus pyogenes 06-1 after 18 to 24 hrs by agar dilution method; assay type: functional; procedure, shortened: as §1
[9] = tested on: Klebsiella pneumoniae; experiment: Antibacterial activity against Klebsiella pneumoniae 7 after 18 to 24 hrs by agar dilution method; assay type: functional; procedure, shortened: as §1
[10] = tested on: Enterococcus faecalis; experiment: Antibacterial activity against Enterococcus faecalis ATCC 29212 after 18 to 24 hrs by agar dilution method; assay type: functional; procedure, shortened: as §1
[11] = tested on: Escherichia coli; experiment: Antibacterial activity against Escherichia coli 26 after 18 to 24 hrs by agar dilution method; assay type: functional; procedure, shortened: as §1
[12] = Cytotoxicity against african green monkey Vero cells after 48 hrs by CPE assay; assay type: cell-based; settings: chlorocebus sabaeus
[13] = tested on: Staphylococcus aureus; experiment: Antibacterial activity against methicillin-resistant Staphylococcus aureus 08-52 after 18 to 24 hrs by agar dilution method; assay type: functional; procedure, shortened: as §2

Compound	MIC [1] [µg/mL]	MIC [2] [µg/mL]	MIC [3] [µg/mL]	MIC [4] [µg/mL]	MIC [5] [µg/mL]	MIC [6] [µg/mL]	MIC [7] [µg/mL]	MIC [8] [µg/mL]	MIC [9] [µg/mL]	MIC [10] [µg/mL]	MIC [11] [µg/mL]	CC50 at 48 h [12] [µg/mL]	MIC [13] [µg/mL]
CCO/N=C1/CCN(c2c(F)cc3c(=O)c(C(=O)O)cn(CCF)c3c2F)CC1(C)CN (configuration not stated)	4 (≈ 8.8 µM)	128 (≈ 282 µM)	128 (≈ 282 µM)	64 (≈ 141 µM)	4 (≈ 8.8 µM)	64 (≈ 141 µM)	2 (≈ 4.4 µM)	128 (≈ 282 µM)	64 (≈ 141 µM)	128 (≈ 282 µM)	16 (≈ 35.2 µM)	157 (≈ 347 µM)	64 (≈ 141 µM)
CCn1cc(C(=O)O)c(=O)c2cc(F)c(N3CC/C(=N/OC)C(C)(CN)C3)c(F)c21 (configuration not stated)	2 (≈ 4.73 µM)	128 (≈ 303 µM)	64 (≈ 152 µM)	32 (≈ 75.8 µM)	2 (≈ 4.73 µM)	8 (≈ 18.9 µM)	1 (≈ 2.37 µM)	64 (≈ 152 µM)	64 (≈ 152 µM)	128 (≈ 303 µM)	8 (≈ 18.9 µM)	315 (≈ 746 µM)	32 (≈ 75.8 µM)
CCO/N=C1/CCN(c2c(F)cc3c(=O)c(C(=O)O)cn(C4CC4)c3c2F)CC1(C)CN (configuration not stated)	0.25 (≈ 0.557 µM)	8 (≈ 17.8 µM)	16 (≈ 35.7 µM)	16 (≈ 35.7 µM)	0.25 (≈ 0.557 µM)	2 (≈ 4.46 µM)	0.125 (≈ 0.279 µM)	16 (≈ 35.7 µM)	2 (≈ 4.46 µM)	2 (≈ 4.46 µM)	2 (≈ 4.46 µM)	62.5 (≈ 139 µM)	8 (≈ 17.8 µM)
CO/N=C1/CCN(c2c(F)cc3c(=O)c(C(=O)O)cn(CCF)c3c2F)CC1(C)CN (configuration not stated)	4 (≈ 9.08 µM)	128 (≈ 291 µM)	64 (≈ 145 µM)	64 (≈ 145 µM)	2 (≈ 4.54 µM)	16 (≈ 36.3 µM)	2 (≈ 4.54 µM)	128 (≈ 291 µM)	–	> 128	8 (≈ 18.2 µM)	315 (≈ 715 µM)	64 (≈ 145 µM)
CO/N=C1/CCN(c2nc3c(cc2F)c(=O)c(C(=O)O)cn3C2CC2)CC1(C)CN (configuration not stated)	1 (≈ 2.4 µM)	32 (≈ 76.7 µM)	8 (≈ 19.2 µM)	4 (≈ 9.58 µM)	0.25 (≈ 0.599 µM)	1 (≈ 2.4 µM)	0.5 (≈ 1.2 µM)	8 (≈ 19.2 µM)	0.5 (≈ 1.2 µM)	32 (≈ 76.7 µM)	0.5 (≈ 1.2 µM)	177 (≈ 423 µM)	8 (≈ 19.2 µM)
CCO/N=C1/CCN(c2nc3c(cc2F)c(=O)c(C(=O)O)cn3C2CC2)CC1(C)CN (configuration not stated)	0.5 (≈ 1.16 µM)	4 (≈ 9.27 µM)	16 (≈ 37.1 µM)	8 (≈ 18.5 µM)	0.25 (≈ 0.579 µM)	1 (≈ 2.32 µM)	0.25 (≈ 0.579 µM)	16 (≈ 37.1 µM)	1 (≈ 2.32 µM)	4 (≈ 9.27 µM)	1 (≈ 2.32 µM)	44.2 (≈ 102 µM)	8 (≈ 18.5 µM)
CCO/N=C1/CCN(c2nc3c(cc2F)c(=O)c(C(=O)O)cn3-c2ccc(F)cc2F)CC1(C)CN (configuration not stated)	4 (≈ 7.94 µM)	128 (≈ 254 µM)	128 (≈ 254 µM)	32 (≈ 63.6 µM)	2 (≈ 3.97 µM)	16 (≈ 31.8 µM)	2 (≈ 3.97 µM)	64 (≈ 127 µM)	64 (≈ 127 µM)	> 128	8 (≈ 15.9 µM)	78.8 (≈ 156 µM)	128 (≈ 254 µM)
CO/N=C1/CCN(c2c(F)cc3c(=O)c(C(=O)O)cn4c3c2OC[C@@H]4C)CC1(C)CN (some centres not stated)	2 (≈ 4.62 µM)	128 (≈ 296 µM)	32 (≈ 74 µM)	16 (≈ 37 µM)	1 (≈ 2.31 µM)	8 (≈ 18.5 µM)	1 (≈ 2.31 µM)	64 (≈ 148 µM)	128 (≈ 296 µM)	128 (≈ 296 µM)	4 (≈ 9.25 µM)	177 (≈ 409 µM)	64 (≈ 148 µM)
CO/N=C1/CCN(c2nc3c(cc2F)c(=O)c(C(=O)O)cn3-c2ccc(F)cc2F)CC1(C)CN (configuration not stated)	2 (≈ 4.09 µM)	64 (≈ 131 µM)	32 (≈ 65.4 µM)	32 (≈ 65.4 µM)	2 (≈ 4.09 µM)	8 (≈ 16.3 µM)	1 (≈ 2.04 µM)	64 (≈ 131 µM)	128 (≈ 262 µM)	> 128	8 (≈ 16.3 µM)	88.4 (≈ 181 µM)	128 (≈ 262 µM)
CO/N=C1/CCN(c2c(F)cc3c(=O)c(C(=O)O)cn(C4CC4)c3c2F)CC1(C)CN (configuration not stated)	0.25 (≈ 0.575 µM)	32 (≈ 73.7 µM)	16 (≈ 36.8 µM)	4 (≈ 9.21 µM)	0.25 (≈ 0.575 µM)	1 (≈ 2.3 µM)	0.25 (≈ 0.575 µM)	32 (≈ 73.7 µM)	64 (≈ 147 µM)	64 (≈ 147 µM)	0.5 (≈ 1.15 µM)	88.4 (≈ 203 µM)	16 (≈ 36.8 µM)
CCO/N=C1/CCN(c2c(F)cc3c(=O)c(C(=O)O)cn(CC)c3c2F)CC1(C)CN (configuration not stated)	4 (≈ 9.16 µM)	64 (≈ 147 µM)	128 (≈ 293 µM)	128 (≈ 293 µM)	2 (≈ 4.58 µM)	32 (≈ 73.3 µM)	2 (≈ 4.58 µM)	64 (≈ 147 µM)	16 (≈ 36.7 µM)	128 (≈ 293 µM)	16 (≈ 36.7 µM)	78.8 (≈ 180 µM)	16 (≈ 36.7 µM)
C[C@H]1COc2c(N3CCN(C)CC3)c(F)cc3c(=O)c(C(=O)O)cn1c23.C[C@H]1COc2c(N3CCN(C)CC3)c(F)cc3c(=O)c(C(=O)O)cn1c23.O [LEVOFLOXACIN]	0.25	–	0.25	0.125	0.125	1	0.125	16	–	0.5	–	> 1000	16
